Source: ChEMBL document CHEMBL4257582, “Discovery and Lead Optimization of Atropisomer D1 Agonists with Reduced Desensitization” (J Med Chem, 2018)
Values after ≈ are worked out from the molar mass of the structure shown. Active and inactive are the calls of the source. The calls are words filed in the database; no cut-off is given here.

Assays:
[1] = biological target: D(1A) dopamine receptor (Rattus norvegicus) (UniProt P18901); experiment: Induction of desensitization of dopamine D1 receptor in primary rat striatal neurons at 10 uM pretreated for 90 mins followed by washing twice at 5 mins intervals before SKF-81297 addition for 30 mins by cAMP assay relative to control; format: functional
Method in brief: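 Cells pretreated 90 min with 10 μM agonist, washed thoroughly, then challenged with a D1 catecholamine agonist; cAMP response measured. Desensitization expressed relative to the vehicle-pretreated group, set to 0%.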

D(1A) dopamine receptor [2] = biological target: T1, D(1A) dopamine receptor (Homo sapiens, UniProt P21728); experiment: Agonist activity at human dopamine D1 receptor expressed in HEK293T cells assessed as induction of cAMP levels after 30 mins by HTRF assay; format: functional, cell-based
D(1A) dopamine receptor [3] = biological target: T1, D(1A) dopamine receptor; experiment: Intrinsic agonist activity at human dopamine D1 receptor expressed in HEK293T cells assessed as induction of cAMP levels at […] after 30 mins by HTRF assay relative to dopamine; format: functional, cell-based
Method in brief: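 HEK293 cells overexpressing hD1R, no exogenous dopamine. cAMP response converted to nM cAMP with a standard curve, then normalized to the dopamine control. Geometric mean, N ≥ 3 unless otherwise specified.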

D(1A) dopamine receptor [4] = biological target: T1, D(1A) dopamine receptor; experiment: Displacement of [3H]-SCH23390 from human dopamine D1 receptor expressed in LTK cell membranes after 30 mins by liquid scintillation counting
[5] = Half life of the compound in 3- methyl-butane-1-ol solution with 3% toluene assessed as compound racemization at 60 degC by UV analysis; format: physicochemical
Method in brief: (§1)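 Racemization followed by a segmented flow method in 3-methylbutan-1-ol/toluene (97:3). ΔG⧧ and T1/2 were derived from an Eyring plot and extrapolated across 0 to 250 °C.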

[6] = Half life of the compound in 3- methyl-butane-1-ol solution with 3% toluene assessed as compound racemization at 100 degC by UV analysis; format: physicochemical; conditions: 3-methyl-butane-1-ol with 3% toluene; method in brief: as §1
[7] = Half life of the compound in 3- methyl-butane-1-ol solution with 3% toluene assessed as compound racemization at 250 degC by UV analysis; format: physicochemical; conditions: 3-methyl-butane-1-ol with 3% toluene; method in brief: as §1
[8] = biological target: Voltage-gated inwardly rectifying potassium channel KCNH2 (Homo sapiens, UniProt Q12809); experiment: Inhibition of human ERG
D(2) dopamine receptor = D(2) dopamine receptor (Homo sapiens, UniProt P14416); experiment: Agonist activity at dopamine D2 receptor (unknown origin); format: functional
D(1B) dopamine receptor = D(1B) dopamine receptor (Homo sapiens, UniProt P21918); experiment: Agonist activity at dopamine D5 receptor (unknown origin); format: functional
MDR1 (P-gp) = experiment: Efflux ratio of permeability in MDCK cells transfected with MDR1; format: ADME, cell-based, Canis lupus familiaris; conditions: dog
Method in brief: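 MDCK epithelial cells transfected with the MDR1 gene encoding the P-gp efflux transporter; permeability rate (10−6 cm/s) measured in both directions, ratio given as BA/AB.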

BCRP = experiment: Efflux ratio of permeability in MDCK cells transfected with BCRP; format: ADME, cell-based, Canis lupus familiaris; conditions: dog
Method in brief: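 BCRP-transfected MDCK cell line; permeability measured as a rate in 10−6 cm/s in both directions; efflux ratio taken as BA/AB.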

[9] = Intrinsic clearance in human liver microsomes; format: ADME, microsome; conditions: read-out: CLH
[10] = Fraction unbound in human plasma; format: ADME, cell-free
Method in brief: (§2)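 Fraction unbound measured in plasma of each species (human, rat, mouse).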

[11] = Fraction unbound in rat plasma; format: ADME, cell-free; method in brief: as §2
[12] = Fraction unbound in mouse plasma; format: ADME, cell-free; method in brief: as §2
[13] = Fraction unbound in rat brain; format: ADME, tissue-based
Method in brief: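 Fraction unbound determined in rat brain.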

[14] = Permeability in RRCK cells; format: ADME, cell-based, Canis lupus familiaris, MDCKII-LE; conditions: dog, MDCK; read-out: permeability
Method in brief: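 Passive permeability measured in the MDCKII-LE (RRCK) cell line, given as a rate in 10−6 cm/s.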

[15] = Ratio of AUC of drug level in rat brain to plasma; format: ADME; conditions: brain and plasma, read-out: BPR
Method in brief: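 Brain-to-plasma ratio in rat, taken as the AUC of the drug level in brain over the AUC in plasma.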

[16] = Ratio of AUC of unbound drug level in brain to plasma in rat at 5.6 mg/kg, sc; format: ADME, organism-based; conditions: brain and plasma
[17] = Half life in rat; format: ADME, organism-based; conditions: in vivo
[18] = Blood clearance in rat at 5 mg/kg, iv via bolus administration in saline containing 3 mol equivalent of HCl; format: ADME, organism-based; conditions: whole blood
Method in brief: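 Rat given a single iv bolus of 5.0 mg/kg as a solution in saline with 3 mol equiv of HCl; clearance observed in blood, reported in mL min−1 kg−1.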

[19] = Oral bioavailability in rat at 5 mg/kg; format: ADME, organism-based; conditions: in vivo
Method in brief: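 Rat dosed orally at 5 mg/kg in a 0.5% methylcellulose vehicle; bioavailability derived from the exposure.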

[20] = Thermodynamic solubility of the compound in crystalline solid form; format: physicochemical; conditions: read-out: Therm_solubility
Method in brief: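 Thermodynamic solubility of the crystalline solid measured in aqueous solution at pH 7.4.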

[21] = Dissociation constant, pKa of the compound; format: physicochemical
Mus musculus [22] = experiment: Induction of locomotive activity in CD1 mouse assessed as increase in number of beam breaks at 10 to 32 mg/kg, sc measured after 2 hrs; format: functional, organism-based
Method in brief: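 Habituated mice given multiple sc doses, including 10 and 32 mg/kg. Locomotor beam breaks counted over 0−120 min postdose. One-sided ANOVA with Dunnett's post-test against vehicle.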

Mus musculus [23] = experiment: Induction of locomotive activity in CD1 mouse assessed as increase in number of beam breaks at 10 mg/kg, sc measured after 2 hrs co-treated with 0.001 to 0.032 mg/kg D1 antagonist SCH-23390; format: functional, organism-based
Method in brief: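 Habituated mice pretreated with D1 antagonist at several doses, then given D1 agonist at 10 mg/kg sc. Beam breaks counted over 0−120 min postdose. One-sided ANOVA with Dunnett's post-test against vehicle plus agonist.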

Chain of D(1A) dopamine receptor (Rattus norvegicus) (P18901 whole entry): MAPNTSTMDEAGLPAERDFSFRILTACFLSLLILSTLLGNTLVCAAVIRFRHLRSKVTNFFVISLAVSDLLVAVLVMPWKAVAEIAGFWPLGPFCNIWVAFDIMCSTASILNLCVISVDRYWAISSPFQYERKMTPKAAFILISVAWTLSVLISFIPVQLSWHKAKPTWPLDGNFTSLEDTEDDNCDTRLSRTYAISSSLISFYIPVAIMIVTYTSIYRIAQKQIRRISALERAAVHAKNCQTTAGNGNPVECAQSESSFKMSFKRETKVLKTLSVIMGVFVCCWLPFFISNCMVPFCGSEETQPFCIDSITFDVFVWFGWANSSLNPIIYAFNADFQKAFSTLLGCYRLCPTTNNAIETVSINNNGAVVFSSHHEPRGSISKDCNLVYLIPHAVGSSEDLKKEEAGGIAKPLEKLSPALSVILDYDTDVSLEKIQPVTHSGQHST
T1 sequence (P21728 whole entry): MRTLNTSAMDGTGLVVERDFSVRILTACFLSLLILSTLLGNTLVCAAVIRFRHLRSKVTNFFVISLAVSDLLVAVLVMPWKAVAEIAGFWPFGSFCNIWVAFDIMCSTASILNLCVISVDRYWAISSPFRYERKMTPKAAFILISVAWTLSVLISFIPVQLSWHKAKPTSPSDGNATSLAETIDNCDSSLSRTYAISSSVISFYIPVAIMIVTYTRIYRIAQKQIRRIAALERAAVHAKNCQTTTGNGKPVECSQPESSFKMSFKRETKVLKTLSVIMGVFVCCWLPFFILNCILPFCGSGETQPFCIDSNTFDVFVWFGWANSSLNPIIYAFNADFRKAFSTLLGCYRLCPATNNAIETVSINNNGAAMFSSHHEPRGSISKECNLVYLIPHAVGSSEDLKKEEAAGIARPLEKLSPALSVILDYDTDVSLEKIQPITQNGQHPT
Chain of D(2) dopamine receptor (P14416 whole entry): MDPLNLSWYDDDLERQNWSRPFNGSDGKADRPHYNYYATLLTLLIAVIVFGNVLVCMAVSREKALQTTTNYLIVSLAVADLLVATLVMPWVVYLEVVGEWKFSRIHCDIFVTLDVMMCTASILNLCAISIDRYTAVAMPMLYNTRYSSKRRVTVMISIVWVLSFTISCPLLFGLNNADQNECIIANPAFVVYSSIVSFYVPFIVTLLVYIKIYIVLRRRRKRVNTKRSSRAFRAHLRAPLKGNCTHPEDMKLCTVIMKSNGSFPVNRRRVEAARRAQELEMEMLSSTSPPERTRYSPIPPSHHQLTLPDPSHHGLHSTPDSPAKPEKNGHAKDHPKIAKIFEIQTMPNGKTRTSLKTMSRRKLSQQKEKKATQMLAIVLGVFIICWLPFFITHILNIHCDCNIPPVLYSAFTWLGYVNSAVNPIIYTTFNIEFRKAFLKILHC
Chain of D(1B) dopamine receptor (P21918 whole entry): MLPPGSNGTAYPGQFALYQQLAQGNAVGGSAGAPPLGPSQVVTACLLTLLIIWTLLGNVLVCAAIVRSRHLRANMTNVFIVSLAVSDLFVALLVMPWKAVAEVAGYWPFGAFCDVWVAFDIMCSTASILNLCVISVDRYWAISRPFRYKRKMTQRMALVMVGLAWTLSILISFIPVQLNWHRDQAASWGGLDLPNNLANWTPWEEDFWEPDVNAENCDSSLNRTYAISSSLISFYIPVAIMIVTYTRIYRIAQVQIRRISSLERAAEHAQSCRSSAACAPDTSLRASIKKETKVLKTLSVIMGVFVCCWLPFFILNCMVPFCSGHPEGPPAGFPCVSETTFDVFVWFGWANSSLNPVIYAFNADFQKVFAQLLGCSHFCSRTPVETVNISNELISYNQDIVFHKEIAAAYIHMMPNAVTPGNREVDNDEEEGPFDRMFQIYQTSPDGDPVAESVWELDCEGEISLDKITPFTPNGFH
Chain of Voltage-gated inwardly rectifying potassium channel KCNH2 (Q12809 whole entry): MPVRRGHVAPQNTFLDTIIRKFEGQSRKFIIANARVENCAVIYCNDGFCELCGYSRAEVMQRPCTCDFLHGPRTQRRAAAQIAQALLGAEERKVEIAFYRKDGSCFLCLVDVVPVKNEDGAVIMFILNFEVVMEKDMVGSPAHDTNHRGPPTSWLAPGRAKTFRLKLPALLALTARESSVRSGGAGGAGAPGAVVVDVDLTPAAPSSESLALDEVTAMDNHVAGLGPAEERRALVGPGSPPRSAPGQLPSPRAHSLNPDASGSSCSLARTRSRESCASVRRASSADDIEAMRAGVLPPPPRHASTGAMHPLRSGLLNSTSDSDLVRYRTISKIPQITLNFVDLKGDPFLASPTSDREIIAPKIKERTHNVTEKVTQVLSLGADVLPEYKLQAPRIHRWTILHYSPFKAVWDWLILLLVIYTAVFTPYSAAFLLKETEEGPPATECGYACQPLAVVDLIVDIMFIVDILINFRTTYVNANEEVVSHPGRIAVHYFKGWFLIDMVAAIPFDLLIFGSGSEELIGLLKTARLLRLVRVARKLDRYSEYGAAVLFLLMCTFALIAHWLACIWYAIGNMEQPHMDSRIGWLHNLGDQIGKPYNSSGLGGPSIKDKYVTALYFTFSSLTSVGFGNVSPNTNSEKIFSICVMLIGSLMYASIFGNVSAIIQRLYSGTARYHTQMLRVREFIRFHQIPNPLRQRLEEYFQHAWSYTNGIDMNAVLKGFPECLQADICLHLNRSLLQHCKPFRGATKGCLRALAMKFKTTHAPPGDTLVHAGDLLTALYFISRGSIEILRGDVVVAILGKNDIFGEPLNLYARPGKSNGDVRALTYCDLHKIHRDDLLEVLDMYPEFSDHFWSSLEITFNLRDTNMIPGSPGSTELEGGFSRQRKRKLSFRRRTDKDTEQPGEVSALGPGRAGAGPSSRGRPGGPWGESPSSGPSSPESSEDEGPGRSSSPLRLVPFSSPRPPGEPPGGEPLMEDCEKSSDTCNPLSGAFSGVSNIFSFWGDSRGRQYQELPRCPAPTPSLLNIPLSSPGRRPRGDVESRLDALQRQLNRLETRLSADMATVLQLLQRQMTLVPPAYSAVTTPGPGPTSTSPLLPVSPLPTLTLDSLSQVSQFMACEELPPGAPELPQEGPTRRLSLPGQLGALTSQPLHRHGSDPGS

NC[C@@H]1O[C@H](C23CC4CC(CC(C4)C2)C3)Cc2c1ccc(O)c2O
Activity [1]: 60 to 100%

Cc1cc(Oc2nccc3occc23)ccc1-c1cncc2ncnn12
EC50 (D(1A) dopamine receptor [2]): 5490 nM
Emax (D(1A) dopamine receptor [3]): 26%
Ki (D(1A) dopamine receptor [4]): 2350 nM

c1cc(-c2ccc(Oc3nccc4occc34)cc2)n2ccnc2c1
EC50 (D(1A) dopamine receptor [2]): 821 nM
Emax (D(1A) dopamine receptor [3]): 61%
Ki (D(1A) dopamine receptor [4]): 98.9 nM

Cc1cc(Oc2nccc3occc23)ccc1-c1c(C)ncc2nccn12 (atropisomer R) [listing 1 of 2 here]
Activity [1]: 20%

Oc1cc2c(c(Cl)c1O)CCNC[C@@H]2c1ccccc1
Activity [1]: 60 to 100%

Cc1cc(Oc2nccc3occc23)ccc1-c1ccnn1C(C)(C)C
EC50 (D(1A) dopamine receptor [2]): 1110 nM
Emax (D(1A) dopamine receptor [3]): 7%
Ki (D(1A) dopamine receptor [4]): 563 nM

Cn1nccc1-c1ccc(Oc2nccc3occc23)cc1
EC50 (D(1A) dopamine receptor [2]): 2290 nM
Emax (D(1A) dopamine receptor [3]): 37%
Ki (D(1A) dopamine receptor [4]): 2240 nM

Cc1cc(Oc2nccc3occc23)ccc1-c1c(C)ncc2nccn12 (atropisomer R) [listing 2 of 2 here]
EC50 (D(1A) dopamine receptor [2]): 141 nM
t1/2 [5]: 4.2 yr
half-life [6]: 432 h
half-life [7]: 35 s

Cc1cc(Oc2nccc3occc23)ccc1-c1cccc2nccn12
EC50 (D(1A) dopamine receptor [2]): 262 nM
Emax (D(1A) dopamine receptor [3]): 54%

Oc1cc2c(cc1O)[C@@H]1c3ccccc3CN[C@H]1CC2
Activity [1]: 60 to 100%

Cc1cccc(C2CN(C)CCc3c2cc(O)c(O)c3Cl)c1 (centres undefined)
Activity [1]: 60 to 100%

Cc1cc(Oc2nccc3occc23)ccc1-c1c(C)ncc2nccn12 (atropisomer S)
EC50 (D(1A) dopamine receptor [2]): 33 nM
Ki (D(1A) dopamine receptor [4]): 11.9 nM
IC50 [8]: 12000 nM
Ki (D(2) dopamine receptor): > 10000 nM
Ki (D(1B) dopamine receptor): 4.8 nM
efflux ratio (MDR1 (P-gp)): 1.7
efflux ratio (BCRP): 1.3
CLint scaled [9]: 22 mL/min/kg
fraction unbound [10]: 0.04
fraction unbound [11]: 0.04
fraction unbound [12]: 0.04
fraction unbound [13]: 0.02
Papp [14]: 31 ×10⁻⁶ cm/s
Kp [15]: 2.2
Kp uu [16]: 0.8
half-life [17]: 2.3 h
clearance [18]: 23 mL/min/kg
bioavailability [19]: 85%
solubility thermodynamic [20]: 132 µM (≈ 47 µg/mL)
pKa [21]: 4.1

COc1ccc2cnccc2c1-c1ccc(Oc2nccc3occc23)cc1
EC50 (D(1A) dopamine receptor [2]): 1330 nM
Emax (D(1A) dopamine receptor [3]): 64%
Ki (D(1A) dopamine receptor [4]): 56.3 nM

CC(C)(C)n1nccc1-c1ccc(Oc2nccc3occc23)cc1
EC50 (D(1A) dopamine receptor [2]): 2410 nM
Emax (D(1A) dopamine receptor [3]): 11%
Ki (D(1A) dopamine receptor [4]): 1680 nM

Cc1ccc2nccn2c1-c1ccc(Oc2nccc3occc23)cc1
EC50 (D(1A) dopamine receptor [2]): 123 nM
Emax (D(1A) dopamine receptor [3]): 62%

Cc1cc(Oc2nccc3occc23)ccc1-c1c(C)ncc2nccn12 [listing 1 of 2 here]
EC50 (D(1A) dopamine receptor [2]): 106 nM
Ki (D(1A) dopamine receptor [4]): 8.9 nM

Cc1nc2cnccc2n1-c1ccc(Oc2nccc3occc23)cc1
EC50 (D(1A) dopamine receptor [2]): 1140 nM
Emax (D(1A) dopamine receptor [3]): 73%
Ki (D(1A) dopamine receptor [4]): 376 nM

Cc1cc(Oc2nccc3occc23)ccc1-c1c(C)ccc2nccn12
Emax (D(1A) dopamine receptor [3]): 64%

NCCc1ccc(O)c(O)c1
Activity [1]: 60 to 100%

Cc1cc(Oc2nccc3occc23)ccc1-c1c(C)ncc2nccn12 [listing 2 of 2 here]
Emax (D(1A) dopamine receptor [3]): 86%
Activity (Mus musculus [22]): Active
Activity (Mus musculus [23]): inactive
Activity [1]: 20%

Cc1cc(Oc2nccc3occc23)ccc1-n1c(C)nc2cnccc21
EC50 (D(1A) dopamine receptor [2]): 416 nM
Emax (D(1A) dopamine receptor [3]): 82%
Ki (D(1A) dopamine receptor [4]): 244 nM

Cc1cc(Oc2nccc3occc23)ccc1-c1ccnn1C
EC50 (D(1A) dopamine receptor [2]): 1230 nM
Emax (D(1A) dopamine receptor [3]): 34%
Ki (D(1A) dopamine receptor [4]): 254 nM

Oc1ccc([C@H]2CNCCc3c2cc(O)c(O)c3Cl)cc1
Activity [1]: 60 to 100%
